The results in this text go back to ChEMBL document CHEMBL4342497, “Design, Synthesis, and Conformation-Activity Study of Unnatural Bridged Bicyclic Depsipeptides as Highly Potent Hypoxia Inducible Factor-1 Inhibitors and Antitumor Agents” (J Med Chem, 2020).

The source made the active and inactive calls. The rule behind the calls is not given here.

Test [1] deals with MCF7. Kind of test: Cytotoxicity against human MCF7 cells assessed as reduction in cell viability incubated for 72 hrs by MTT assay. The class given is functional, cell-based. To be noted: MCF7, 72 h. In short, it runs like this:
(§1)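 Cells seeded overnight at 3.0×10^3 (A549), 5.0×10^3 (HT29) or 4.0×10^3 (MCF-7, MDA-MB-231) per well, then exposed to compound for 72 h. Medium replaced, MTT 0.5 mg/mL added for 4 h at 37 °C, cells lysed in DMSO, absorbance read at 570 nm. IC50 as mean ± SD, n = 3. Final DMSO below 1.0%.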
Background: Tetrazolium dyes change colour on reduction, which living cells bring about.

Test [2] in a line: Binding affinity to synthetic 5'-FAM-CCCTACGTATATGAAAATATACGTAGGG-BHQ1-3' dsDNA assessed as melting temperature at 2.5 uM by SYBR green I dye dependent differential scanning fluorimetry based thermal denaturation method (reference value: 70.7 +/- 0.0 degC). (In general: DSF heats the sample and reads unfolding from a dye or from intrinsic fluorescence.)
The subject of the next test is HT-29. The experiment in a line: Cytotoxicity against human HT-29 cells assessed as reduction in cell viability incubated for 72 hrs by MTT assay. It counts as functional, cell-based. Conditions: HT-29, 72 h. In short, it runs like this: as §1
Test [3] in a line: Inhibition of HIF1 (unknown origin) expressed in HEK293 cells assessed as reduction in hypoxia-induced HIF1 activation pre-incubated for 1 hrs before hypoxia exposure for 24 hrs by luciferase reporter gene assay. The class given is cell-based. To be noted: Homo sapiens. In short, it runs like this: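 HEK293 cells stably carrying HRE reporter plasmid p2.1, seeded at 8.0×10^4 per well and grown 24 h in normoxia. Medium changed to fresh medium with 0.25% DMSO and a range of compound concentrations for 1 h, then 24 h at 1% O2 or normoxia. Luciferase activity normalised to protein content. IC50 as mean ± SD, n = 3.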
A general note: Reporter assays use an easily measured gene product as a stand-in for the process of interest.

Test [4] in a line: Inhibition of HIF1 (unknown origin) expressed in HEK293 cells assessed as reduction in hypoxia-induced HIF1 activation by luciferase reporter gene assay. To be noted: Homo sapiens. It counts as cell-based. The procedure, abridged: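 HEK293 clone stably carrying the p2.1 HRE-luciferase reporter, seeded at 8.0×10^4 cells/well and grown 24 h under normoxia. Cells were given fresh medium containing 0.25% DMSO and a range of compound concentrations for 1 h, then held under hypoxia (1% O2) or normoxia for 24 h. Luciferase activity was measured with a kit and normalised to protein content. IC50 reported as mean ± SD, n = 3.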

Test [5] has as its system MCF7. The experiment in a line: Cytotoxicity against human MCF7 cells assessed as reduction in cell viability. The class given is functional, cell-based. The procedure, abridged:
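MTT viability assay. For the 72 h format, cells were plated overnight at 4.0×10^3 cells/well and then exposed to compounds for 72 h. For the 24 h screening format, cells were plated at 8.0×10^3 cells/well and exposed for 24 h. Medium was then refreshed, MTT was added at 0.5 mg/mL for 4 h at 37 °C, and cells were lysed in DMSO. Absorbance was read at 570 nm. IC50 reported as mean ± SD, n = 3.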

The next test deals with A549. Kind of test: Cytotoxicity against human A549 cells assessed as reduction in cell viability incubated for 72 hrs by MTT assay. The class given is functional, cell-based. Conditions: A549, 72 h. In short, it runs like this: as §1
A short description of test [6]: Binding affinity to synthetic d(ACGTAGAACGT) dsDNA assessed as melting temperature at 2.5 uM by SYBR green I dye dependent differential scanning fluorimetry based thermal denaturation method (reference value: 44.2 +/- 1.0 degC).
The subject of a further test is MDA-MB-231. Kind of test: Cytotoxicity against human MDA-MB-231 cells assessed as reduction in cell viability incubated for 72 hrs by MTT assay. It counts as functional, cell-based. Conditions: MDA-MB-231, 72 h. The procedure, abridged: as §1
Test [7] can be described thus: Retardation factor of the compound.
The subject of test [8] is MCF7. The experiment in a line: Cytotoxicity against human MCF7 cells assessed as reduction in cell viability incubated for 24 hrs by MTT assay. It counts as functional, cell-based. To be noted: MCF7, 24 h. The procedure, abridged:
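MCF-7 cells seeded at 8.0×10^3 per well and treated with compound for 24 h. MTT 0.5 mg/mL added for 4 h at 37 °C after medium exchange, then DMSO lysis and absorbance at 570 nm. IC50 as mean ± SD, n = 3.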

Test [9] has as its system MCF7. Kind of test: Inhibition of hypoxia-induced HIF1 mRNA expression in human MCF7 cells incubated for 16 hrs by RT-PCR analysis. It counts as functional, cell-based.

For orientation: IC50 means the concentration at which inhibition is half-maximal. The term Tm denotes the temperature at the midpoint of the melting transition. In the case of `CSC1SC[C@H]2C(=O)N(C)[C@@H](C(C)C)C(=O)OC[C@@H](NC(=O)c3cnc4ccccc4n3)C(=O)N[C@@H](C)C(=O)N(C)[C@@H]1C(=O)N(C)[C@@H](C(C)C)C(=O)OC[C@@H](NC(=O)c1cnc3ccccc3n1)C(=O)N[C@@H](C)C(=O)N2C` (stereo partly drawn), the concentration for half-maximal inhibition (IC50) was 2 nM with MCF7 [1]; 3.5 nM with HT-29; 0.35 nM in test [3]; 0.35 nM in test [4]; 5.5 nM with MCF7 [5]; 4.7 nM with A549. The IC50 was 2.3 nM in the test on MDA-MB-231 and 5.5 nM in the test with MCF7 [8]. Also, the Tm in [2] amounted to 81.6 °C; in test [6], 55.8 °C. The same molecule returned a Rm in [7] of 0.28. The inhibition result with MCF7 [9] was “inactive”.
For the molecule `CC(C)[C@H]1C(=O)OC[C@@H](NC(=O)c2cnc3ccccc3n2)C(=O)N[C@@H](C)C(=O)N(C)[C@H]2CSSC[C@@H](C(=O)N1C)N(C)C(=O)[C@H](C)NC(=O)[C@H](NC(=O)c1cnc3ccccc3n1)COC(=O)[C@H](C(C)C)N(C)C2=O` [TRIOSTIN], the IC50 in the test with MCF7 [1] came out at 212 nM; in the test on HT-29 it was 340 nM; in [3] it was 26.9 nM; in test [4], 26.9 nM; in the test on MCF7 [5], 4100 nM; in the test on A549, 322 nM. The 50% inhibitory concentration (IC50) in the test on MDA-MB-231 stood at 178 nM; in the test on MCF7 [8], 2000 nM. In addition, the Tm in [2] was determined as 78 °C; in test [6], 47.2 °C. Besides, the Rm in [7] came out at 0.15.
